Measurements published in ChEMBL document CHEMBL3098084, “Synthesis and preliminary evaluation of a new fluorine-18 labelled triazine derivative for PET imaging of cannabinoid CB2 receptor” (Bioorg Med Chem Lett, 2014).
Blank lines part the entries; values can stand above or below the compound they belong to.

How the values were obtained:
[1] = Drug uptake in perietal cotrex of baboon neuroinflammation model at 110 +/- 34 MBq, iv after 20 mins by PET imaging analysis; type: ADME, organism-based, Parietal cortex; settings: papio anubis, in vivo
In short: (§1)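 Baboons (Papio anubis) received [¹⁸F]-d₂-3 (110 34 MBq) iv. PET images were acquired over 180 min on a Siemens Biograph mCT camera with arterial blood sampling. Regional time-activity curves (frontal, occipital, temporal and parietal cortex, cerebellum) were expressed as SUV, and whole-brain uptake as percent injected dose. Where used, LPS (0.05 or 0.1 mg/kg) was given iv 4 h before the radiotracer.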

[2] = Drug uptake in cerebellum of baboon neuroinflammation model at 110 +/- 34 MBq, iv after 20 mins by PET imaging analysis; type: ADME, organism-based; settings: papio anubis, in vivo; in short: as §1
[3] = Drug metabolism in baboon neuroinflammation model plasma assessed as compound remaining at 110 +/- 34 MBq, iv after 180 mins by HPLC analysis; type: ADME, organism-based; settings: papio anubis, read-out: Stability
In short: (§2)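 Radiotracer [¹⁸F]-d₂-3 (110 34 MBq) was given iv to rhesus macaque or baboon, with arterial blood sampled over 180 min. Parent fraction in plasma was determined by reverse-phase HPLC in a subset of samples. Where used, LPS (0.05 or 0.1 mg/kg) was given iv 4 h before the radiotracer.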

[4] = Drug uptake in occipital cotrex of baboon neuroinflammation model at 110 +/- 34 MBq, iv after 20 mins by PET imaging analysis; type: ADME, organism-based, Occipital cortex; settings: papio anubis, in vivo; in short: as §1
[5] = Drug metabolism in baboon neuroinflammation model plasma assessed as compound remaining at 110 +/- 34 MBq, iv administered 180 mins post LPS-challenge by HPLC analysis; type: ADME, organism-based; settings: papio anubis, read-out: Stability; in short: as §2
Brain = assay: Drug uptake in whole brain of baboon neuroinflammation model at 110 +/- 34 MBq, iv after 20 mins by PET imaging analysis; type: ADME, organism-based; settings: papio anubis, in vivo; in short: as §1
[6] = Drug metabolism in rhesus monkey plasma assessed as compound remaining at 110 +/- 34 MBq, iv after 180 mins by HPLC analysis; type: ADME, organism-based, Macaca mulatta; settings: read-out: Stability; in short: as §2
[7] = Drug uptake in frontal cortex of baboon neuroinflammation model at 110 +/- 34 MBq, iv after 20 mins by PET imaging analysis; type: ADME, organism-based; settings: papio anubis, in vivo; in short: as §1
[8] = Drug uptake in temporal cotrex of baboon neuroinflammation model at 110 +/- 34 MBq, iv after 20 mins by PET imaging analysis; type: ADME, organism-based, Temporal cortex; settings: papio anubis, in vivo; in short: as §1
Cannabinoid receptor 1 = Cannabinoid receptor 1 (Homo sapiens, UniProt P21554); assay: Binding affinity to human CB1 receptor
Cannabinoid receptor 2 [9] = target: T1, Cannabinoid receptor 2 (Homo sapiens, UniProt P34972); assay: Binding affinity to human CB2 receptor
[10] = Apparent terminal half life in CD-1 mouse at 3 mg/kg, iv; type: ADME, organism-based; set-up: dose 3 mg/kg, route intravenous; settings: in vivo, read-out: betat1/2(app) (converted)
In short: (§3)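 Male CD1 mice got a single intravenous dose of 3 mg/kg. Drug levels were measured in plasma and brain. The first sampling time was 5 min post-dose. Apparent terminal half-life and brain/plasma AUC(0-inf) were derived from the concentration-time profiles.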

Cannabinoid receptor 2 [11] = target: T1, Cannabinoid receptor 2; assay: Binding affinity to human CB2 receptor expressed in CHO cells; type: cell-based
Cannabinoid receptor 2 [12] = target: T1, Cannabinoid receptor 2; assay: Agonist activity at human CB2 receptor expressed in CHO CRE-luc cells; type: functional, cell-based
[13] = Cmax in brain of CD-1 mouse at 3 mg/kg, iv after 5 mins; type: ADME, organism-based; set-up: dose 3 mg/kg, route intravenous; in short: as §3

T1 sequence (P34972 whole entry): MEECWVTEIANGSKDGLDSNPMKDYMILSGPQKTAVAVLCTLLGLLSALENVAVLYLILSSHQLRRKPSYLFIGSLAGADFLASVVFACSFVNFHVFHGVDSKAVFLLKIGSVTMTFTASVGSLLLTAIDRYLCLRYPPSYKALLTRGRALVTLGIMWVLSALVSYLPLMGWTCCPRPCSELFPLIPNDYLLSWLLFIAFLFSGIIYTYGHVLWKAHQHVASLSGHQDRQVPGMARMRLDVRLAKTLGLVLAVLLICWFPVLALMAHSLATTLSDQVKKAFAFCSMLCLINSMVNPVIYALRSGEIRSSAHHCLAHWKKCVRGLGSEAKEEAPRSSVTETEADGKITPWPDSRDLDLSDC
Sequence of Cannabinoid receptor 1 (P21554 whole entry): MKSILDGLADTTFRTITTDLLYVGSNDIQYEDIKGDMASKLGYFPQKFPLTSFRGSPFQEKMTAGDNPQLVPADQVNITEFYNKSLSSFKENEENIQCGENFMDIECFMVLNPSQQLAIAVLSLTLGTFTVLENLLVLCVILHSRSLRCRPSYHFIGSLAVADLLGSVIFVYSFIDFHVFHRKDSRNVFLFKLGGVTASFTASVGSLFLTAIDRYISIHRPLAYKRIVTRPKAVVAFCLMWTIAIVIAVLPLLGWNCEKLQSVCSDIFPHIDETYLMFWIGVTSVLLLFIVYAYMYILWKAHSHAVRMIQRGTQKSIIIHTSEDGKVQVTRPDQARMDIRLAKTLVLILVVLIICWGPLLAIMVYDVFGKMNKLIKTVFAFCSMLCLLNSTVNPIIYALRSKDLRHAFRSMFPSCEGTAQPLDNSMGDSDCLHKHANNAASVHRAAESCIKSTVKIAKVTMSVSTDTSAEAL

- SUV [1]: 0.7 g/mL
- SUV [2]: 0.7 g/mL
- remaining at 3 h [3]: 35%
- SUV [4]: 0.7 g/mL
- remaining at 3 h [5]: 15%
- Drug uptake (Brain): 0.5 %ID
- remaining at 3 h [6]: 35%
- SUV [7]: 0.7 g/mL
- SUV [8]: 0.7 g/mL
SMILES: [2H]C([2H])([18F])Oc1nc(NCCc2ccc(F)cc2)nc(-c2ccc(Cl)c(C(C)(C)O)c2)n1

- IC50 (Cannabinoid receptor 1): 300 nM
- IC50 (Cannabinoid receptor 2 [9]): 0.58 nM
SMILES: COc1nc(NCCc2ccc(F)cc2)nc(-c2ccc(Cl)c(C(C)(C)O)c2)n1

- half-life [10]: 57.6 min
- IC50 (Cannabinoid receptor 2 [11]): 1.4 nM
- EC50 (Cannabinoid receptor 2 [12]): 0.78 nM
- Cmax [13]: 2300 ng/g
SMILES: CC(C)(O)c1cc(-c2nc(NCCc3ccc(F)cc3)nc(OCF)n2)ccc1Cl
